Changes are numbered by the printed parent chain. “Also recorded” adds a separate entry of the source. Where two headings read alike, the source gives them in different places.
Key:
PHGDH = target: T1, PHGDH (Homo sapiens, UniProt O43175); assay: PHGDH enzyme assay coupled with PSAT1 reaction; assay type: biochemical
T1 sequence (O43175 1-533): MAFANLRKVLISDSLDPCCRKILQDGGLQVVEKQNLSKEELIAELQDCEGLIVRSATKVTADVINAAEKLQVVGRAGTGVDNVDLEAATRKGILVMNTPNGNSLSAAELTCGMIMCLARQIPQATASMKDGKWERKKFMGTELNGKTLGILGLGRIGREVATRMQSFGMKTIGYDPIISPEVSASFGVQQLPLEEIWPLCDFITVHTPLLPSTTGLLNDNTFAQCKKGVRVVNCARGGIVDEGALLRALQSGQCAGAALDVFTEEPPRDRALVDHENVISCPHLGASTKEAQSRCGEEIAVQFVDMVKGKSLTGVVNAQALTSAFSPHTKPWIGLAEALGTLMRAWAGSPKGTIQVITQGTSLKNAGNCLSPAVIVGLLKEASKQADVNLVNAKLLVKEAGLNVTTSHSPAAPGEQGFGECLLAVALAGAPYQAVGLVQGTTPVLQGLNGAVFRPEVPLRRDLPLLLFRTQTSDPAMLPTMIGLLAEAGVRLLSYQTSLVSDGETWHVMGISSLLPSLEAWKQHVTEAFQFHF
Outline: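 Full-length human PHGDH and PSAT1 were His-purified from E. coli BL21(DE3) (pET21a(+)) by Ni-NTA then gel filtration. PHGDH activity was measured coupled to the upstream PSAT1 reaction. For cofactor competition, enzyme was preincubated 10 min at 25°C with NADH and compound, and Pser was added to start the reaction. For combinations, fixed first-compound levels (0–200 μM) were mixed with second-compound series (0–200 μM) and preincubated with enzyme.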

PHGDH mutant T59A = target: T2, PHGDH mutant T59A (Homo sapiens, UniProt O43175, T60A); assay: PHGDH enzyme assay, mutant T59A; assay type: biochemical; details: read-out: IC50, PHGDH enzyme inhibition
T2 sequence (O43175 1-533 T60A): T1 sequence (O43175 1-533) with T60A
Outline: (§1)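 Point mutants were made by QuikChange site-directed mutagenesis of pET-21a(+) wild-type human PHGDH and sequence-verified. Each was expressed in E. coli and purified like the wild type, then assayed for activity and inhibition in the same PSAT1-coupled PHGDH assay.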

PHGDH mutant T56AK57A = target: T3, PHGDH mutant T56AK57A (Homo sapiens, UniProt O43175, K58A/T57A); assay: PHGDH enzyme assay, mutant T56AK57A; assay type: biochemical; details: read-out: IC50, PHGDH enzyme inhibition
T3 sequence (O43175 1-533 T57A/K58A): T1 sequence (O43175 1-533) with T57A, K58A
Outline: as §1

MDA-MB-468 cells [1] = assay: MTT cell viability assay; assay type: cell-based, human; details: read-out: EC50, antitumor activity (cell viability), MDA-MB-468, 72 h
HCC70 cells = assay: MTT cell viability assay; assay type: cell-based, human; details: read-out: EC50, antitumor activity (cell viability), HCC70, 72 h
MDA-MB-231 cells = assay: MTT cell viability assay; assay type: cell-based, human; details: read-out: EC50 (cell viability), MDA-MB-231, 72 h
ZR-75-1 cells = assay: MTT cell viability assay; assay type: cell-based, human; details: selectivity, PHGDH amplified vs non-dependent line
MCF-7 cells = assay: MTT cell viability assay; assay type: cell-based, human; details: read-out: EC50 (cell viability), MCF-7, 72 h
MCF-10A cells = assay: MTT cell viability assay; assay type: cell-based, human
[2] = system: panel of cancer cell lines along with one immortalized human breast epithelial cell line; assay: MTT cell viability assay, cell line panel; assay type: cell-based
[3] = system: SKOV3 GFP KO control cells; assay: 6-day proliferation assay; assay type: cell-based, human; details: 50 μM PKUMDL-WQ-2201, 6 days
Outline: (§2)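 SKOV3 control (sgRNA against GFP) and PHGDH knockout cells were used. Knockout was made by lentiCRISPR with an exon 8 sgRNA, puromycin selection and single-cell clones, and was western-validated. Cells were grown in RPMI-1640 with 10% FBS and plated at 10,000 cells/well in triplicate. After 24 h they received DMSO or compound, and viable cells were counted daily for 6 days by trypan-blue exclusion on a hemocytometer. Data are mean ± SEM, n=3 biological replicates, two-tailed Student's t-test.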

SKOV3 PHGDH KO cells = assay: 6-day proliferation assay; assay type: cell-based, human; details: 50 μM PKUMDL-WQ-2201, 6 days
Outline: as §2

[4] = system: serine biosynthesis pathway in SKOV3 GFP KO cells; assay: U-13C-glucose stable isotope labeling, LC-HRMS; assay type: cell-based, human
MDA-MB-468 xenografts = assay: MDA-MB-468 xenograft mouse model; assay type: in vivo, NOD.CB17 Scid/J mice; details: 20, 10 and 5 mg/kg/day IP, 30 days of drug delivery, vs vehicle
MDA-MB-231 xenografts = assay: MDA-MB-231 xenograft mouse model; assay type: in vivo, NOD.CB17 Scid/J mice; details: 20 mg/kg/day IP
[5] = Body weight of xenograft mice during treatment; assay type: in vivo; details: over the course of the xenograft experiments
MDA-MB-468 cells [6] = details: 30 μM, ref Mullarky et al., 2016, cited from earlier work
[7] = ref Mullarky et al., 2016; cited from earlier work
[8] = 37 μM PKUMDL-WQ-2101, 291 μM PKUMDL-WQ-2201, 24 h treatment

For `CCNC(=S)N/N=C/c1ccc(-c2ccc(C(=O)O)c(Cl)c2)o1` [PKUMDL-WQ-2201], the “combination effect on PHGDH inhibition (Combination Index)” value (PHGDH; PKUMDL-WQ-2101 kept at 25 μM, PKUMDL-WQ-2201 1 to 200 μM) was “synergistic interactions”, the “combination effect on PHGDH inhibition (Combination Index)” value (PHGDH; PKUMDL-WQ-2202 kept at 25 μM, PKUMDL-WQ-2201 varied) was “antagonism” and the “competition with cofactor NADH” value (PHGDH; compound 50 μM, NADH 5 to 40 μM) was “did not bound in the cofactor site”. The IC50 (PHGDH; read-out: IC50, PHGDH enzyme inhibition, WT PHGDH) was 35.7 ± 8.6 µM, the IC50 (PHGDH mutant T59A) was 69 ± 40 µM and the IC50 (PHGDH mutant T56AK57A) was > 300 µM. For the same molecule, the EC50 (MDA-MB-468 cells [1]) was 6.9 µM, the EC50 (HCC70 cells) was 10 µM and the EC50 (MDA-MB-231 cells) was > 200 µM. For the same molecule, the “fold more active in MDA-MB-468 and HCC70 than in ZR-75-1” value (ZR-75-1 cells) was 13- to 18 fold, the EC50 (MCF-7 cells) was > 200 µM and the cytotoxic effects (MCF-10A cells) was “weak cytotoxic effects”. For the same molecule, the “bioactivity in the other three PHGDH non-amplified breast cancer cell lines” value ([2]; lines other than ZR-75-1) was “No bioactivities”, the EC50 ([2]; read-out: EC50 in PHGDH amplified breast cancer cells, serine-replete media) was < 10 µM and the cell growth [3] was “suppressed”. The cell growth (SKOV3 PHGDH KO cells) was “remained unaffected”, the “m+2, m+6 and m+7 glucose labeling in UTP and ATP” value [4, 8] was “decreases” and the “m+2 glucose incorporation into glutathione” value [4, 8] was “decreases in m+2”. For the same molecule, the “reduction of glucose incorporation into serine and glycine” value ([4]; about IC50 (37 μM PKUMDL-WQ-2101, 291 μM PKUMDL-WQ-2201), 24 h treatment) was “more than 50%”, the tumor growth (MDA-MB-468 xenografts) was “substantial inhibitory effects; also recorded: significantly suppressed the growth of tumors” and the tumor growth (MDA-MB-231 xenografts) was “neither PKUMDL-WQ-2101 nor PKUMDL-WQ-2201 affected tumor growth”. For the same molecule, the “body weight (tolerability)” value [5] was “able to maintain normal body weight”.
In the case of CBR-5884, the “inhibition of growth of MDA-MB-468 cells” value (MDA-MB-468 cells [6]; serine-deplete media) is given as 80% to 90%, the “inhibition of growth of MDA-MB-468 cells” value (MDA-MB-468 cells [6]; serine-replete media) is given as 35% to 60% and the “stability in mouse plasma” value [7] is given as “unstable in mouse plasma”.
